Assay outcomes deposited in PubChem BioAssay by The Scripps Research Institute Molecular Screening Center.
TCR CD3 inh – inhibitors of human TCR-CD3 interaction | hit rate 0.37% among 360,000 | inhibition, % at 9.4 µM | TAMRA-labeled TCR probe fluorescence, biochemical | AID 651800; in the data active = inhibition above about 19%;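 also: recombinant mutant TCR 2C K166C tagged with TAMRA read by polarization; 0% = receptor in buffer alone and 100% = receptor with positive control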
DDE Tn6 FP inh – inhibitors of Tn6 peptide binding to human fibrin DD(E) | P02675 | Fibrin DD(E) TRITC-Tn6 fluorescence polarization displacement | inhibition, % at 8.3 µM | hit rate 0.21% among 370,000 | AID 720509;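 active = inhibition above a per-campaign cutoff: mean of compounds within control limits plus 3 SD, cut at about 15% in these data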;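 also: 0% = median of all compound wells on the plate and 100% = blocking peptide control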
SIAE inh – blocks human sialic acid acetylesterase; SIAE FP-Rh probe binding, fluorescence polarization; AID 1053197; hit rate 0.69% among 370,000; Q9HAT2; inhibition, % at 9.66 µM;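 active = inhibition above a cutoff: mean of compounds within the control limits plus 3 SD of those, cut at about 17% in these data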;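 also: 0% = plate median of compound wells and 100% = probe without SIAE protein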
HTRA1 inhibitor – blocks human HTRA1 serine peptidase | Q92743 | recombinant HTRA1, FP-rhodamine activity-based probe, fluorescence polarization | inhibition, % at 5.96 µM | hit rate 0.5% among 340,000; in the data active = inhibition above about 36%;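 also: 0% = enzyme with DMSO and 100% = wells lacking enzyme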
mABHD4 FP – inhibitors of mouse ABHD4; Q8VD66; purified mABHD4, FP-Rh probe fluorescence polarization; inhibition, % at 8.92 µM; hit rate 0.54% among 370,000; AID 720543;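 active = inhibition exceeding the mean over every tested compound plus 3 SD, cut at about 30% in these data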;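 also: 0% = plate median of compound wells and 100% = S159A mutant with DMSO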
Target sequence (Q8VD66 whole entry, looked up): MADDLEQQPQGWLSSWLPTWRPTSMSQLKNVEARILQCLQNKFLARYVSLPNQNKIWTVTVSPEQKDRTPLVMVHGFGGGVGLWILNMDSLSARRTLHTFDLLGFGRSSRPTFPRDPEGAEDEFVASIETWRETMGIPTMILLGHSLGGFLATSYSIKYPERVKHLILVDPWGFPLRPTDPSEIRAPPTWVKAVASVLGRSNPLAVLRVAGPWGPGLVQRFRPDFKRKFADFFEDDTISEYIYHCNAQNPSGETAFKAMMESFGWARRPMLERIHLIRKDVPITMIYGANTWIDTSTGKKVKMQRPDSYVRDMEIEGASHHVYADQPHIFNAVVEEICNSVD
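Assay system: wild-type mouse ABHD4 protein; compound: single nominal dose of 8.92 µM, 0.89% DMSO final; schedule: 45 min + 60 min at 25 °C; measured by: FP readout, ex 525 nm / em 598 nm; evaluation: % inhibition of FP-Rh probe binding versus controls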
DDE Tn7 FP inh – inhibitors of Tn7 peptide binding to human fibrin DD(E) | P02675 | inhibition, % at 8.3 µM | FP displacement of FITC-Tn7 peptide from fibrin DD(E); 0% = median of compound wells per plate | hit rate 0.13% among 370,000;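 active = inhibition above the mean of compounds falling within the control limits plus 3 SD of them, cut at about 14% in these data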;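 also: 0% = plate median of compound wells and 100% = 10 µM Aha-Tn7 peptide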
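Assay system: Human fibrin DD(E) protein | Medium: Tris buffer with calcium and detergent, pH 7.8 | Reagent: 0.1 µM fluorescent Tn7 | Compound dosing: Single point at 8.3 µM | Times: 10 min preincubation, 3 h with tracer, room temperature | Detection: Fluorescence polarization of the labelled Tn7 tracer | Controls: Aha-Tn7 high control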
SIAE inh conf – human SIAE inhibition, confirmation; shares compounds with SIAE inh; SIAE FP-Rh activity-based probe, fluorescence polarization; inhibition, % at 9.66 µM; hit rate 13% among 2,300; AID 1117263;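 active = mean inhibition of the replicates above the hit cutoff set in the primary screen, cut at about 17% in these data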;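 also: 0% = SIAE with DMSO and probe and 100% = probe without SIAE; inhibitors lower polarization as more probe stays unbound to SIAE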
Starred values were filed as active, the others as inactive; x = no result given. A selection: hits, their analogues and other compounds. The true share with any hit is near 1.8%.

SMILES	TCR CD3 inh	DDE Tn6 FP inh	SIAE inh	HTRA1 inhibitor	mABHD4 FP	DDE Tn7 FP inh	SIAE inh conf
O=C(c1ccco1)N1CCCC(N2CCN(c3cccc(C(F)(F)F)c3)CC2)C1 (stereo not drawn)	8.2	8.0	1.2	-1.1	0.3	-1.0	x
CCn1c(=O)n(CC)c2cc(N3CCCC3)c(NC(=O)c3ccc(F)cc3)cc21	1.4	-1.1	18.2*	2.3	8.5	4.4	2.9
O=c1cc(C(F)(F)F)[nH]c(=S)n1-c1ccccc1	1.5	4.3	1.1	2.8	6.7	0.1	x
CCOc1ccc(-n2c(C)cc(/C=N/NC(=O)C(N)=O)c2C)cc1	5.3	4.7	19.6*	4.9	5.0	0.7	-0.8
C[C@H](CO)N1C[C@H](C)[C@@H](CN(C)Cc2ccc(C(=O)O)cc2)Oc2ncc(-c3ccc(C(=O)N(C)C)cc3)cc2C1=O	-8.7	-0.4	-3.4	3.7	0.1	6.0	x
CC(=NCc1cccc(Cl)c1)c1nc(-c2ccco2)oc1O	-5.0	4.5	21.4*	-5.3	1.4	0.2	0.7
O=C(Nc1ccc(F)c(Cl)c1)Nc1csc2ccccc12	3.0	-18.0	23.3*	-12.8	-3.9	4.8	-10.6
CCOC(=O)C(=CNc1nc(-c2ccccc2)c(C(=O)Nc2ccc(-c3ccccc3)cc2)s1)C(=O)OCC	2.5	2.5	-4.4	-0.5	3.1	-5.2	x
C[C@H](CO)N1C[C@H](C)[C@@H](CN(C)S(=O)(=O)c2ccccc2)Oc2ccc(NC(=O)Nc3ccc4c(c3)OCO4)cc2C1=O	7.6	-1.6	19.3*	7.7	4.6	-1.5	1.6
CCN1C(=O)/C(=C2/C(=O)N3c4c(cc(OC(C)=O)cc42)C(C)=CC3(C)C)SC1=S	-5.0	-8.9	17.1*	0.3	12.3	4.7	7.1
CC1=C(C(=O)N2CCOCC2)C(c2ccc(O)cc2)NC(=S)N1 (stereo not drawn)	-6.0	-0.8	-1.6	4.5	-12.3	-2.9	x
CCCCN(C(=O)CCN1C(=O)C2CC=CCC2C1=O)c1c(N)n(CCCC)c(=O)[nH]c1=O (stereo not drawn)	-0.7	0.1	7.2	-0.9	3.9	-2.6	x
CC(C)=C1C2CCC1C(C(=O)NCCc1ccccc1)C2C(=O)O (stereo not drawn)	4.7	4.7	21.4*	2.1	0.0	6.3	-2.0
COc1ccc(OC)c(/C=C2\S/C(=N/NC(=O)c3ccc4ccccc4c3)NC2=O)c1	1.0	-0.1	18.7*	7.0	8.9	-1.1	9.2
CCN1CCc2c(sc(NC(=O)Cc3ccccc3)c2C(N)=O)C1	-1.7	2.0	-0.6	4.9	2.9	-2.6	x
COc1ccc(NC(=O)N(C)C[C@H]2OCCCC[C@H](C)Oc3ccc(NC(=O)Nc4ccc5c(c4)OCO5)cc3C(=O)N([C@@H](C)CO)C[C@@H]2C)cc1	1.1	-8.8	23.4*	9.1	11.2	-2.5	5.6
C=CCn1c(OCc2ccccc2)n[nH]c1=S	1.2	-3.9	1.4	-0.9	-7.7	-3.9	x
COc1cccc(CNc2nccs2)c1O	3.9	4.6	17.8*	-4.7	3.4	4.4	1.4
CN(C)C(=O)N1CCN(C(=O)[C@H](CCc2ccccc2)NC(=O)[C@H]2O[C@@H](n3cnc4c(N)ncnc43)[C@H](O)[C@@H]2O)CC1	3.6	-6.2	35.6*	x	3.0	-5.8	43.3*
Oc1c(Cl)c(Cl)c2ncccc2c1Cl	-5.9	0.4	1.9	7.6	1.9	1.6	x
CN(CC(=O)Nc1cccc(F)c1)C(=O)c1ccc(C2SCCS2)cc1	11.4	-2.9	20.3*	-12.2	1.9	1.8	47.7*
CCOC(=O)Cc1csc(NS(=O)(=O)c2ccc(F)cc2)n1	0.1	6.2	19.2*	5.3	3.9	-1.7	-0.8
O=C(Cc1c[nH]c2ccccc12)Nc1ccc(Nc2cccnc2)c(-c2ccc(F)c(F)c2)c1	-0.6	5.1	27.8*	x	26.2	5.8	9.5
NC(=S)Nc1cccc2cc3ccccc3cc12	-1.7	-2.9	19.3*	27.1	25.1	-3.2	7.0
O=C(Nc1cc2c3c(c1)CC(=O)N3CCC2)C1CC1	-6.2	-1.9	19.8*	-1.9	-1.0	2.5	-1.0
SMILES	TCR CD3 inh	DDE Tn6 FP inh	SIAE inh	HTRA1 inhibitor	mABHD4 FP	DDE Tn7 FP inh	SIAE inh conf
CS(=O)(=O)Nc1ccc(Br)cc1C(=O)c1ccccc1	4.7	-8.0	-2.8	-4.3	1.6	-5.6	x
CN(C)S(=O)(=O)c1ccc(F)c(C(=O)Nc2ccccc2C(=O)NC2CC2)c1	-3.5	1.4	-8.6	-5.3	-2.2	-2.9	x
COc1ccc(CC(=O)c2ccc(OC)c(OC)c2)cc1	0.0	5.6	17.2*	1.9	-6.4	3.6	2.6
COc1ccc(S(=O)(=O)NN(C)C(=O)c2nn(-c3ccccc3)ccc2=O)cc1	-0.3	-1.5	2.0	6.8	1.8	-3.3	x
CCc1nc2ccc(C(=O)Nc3cc(-c4ccccc4)ccc3OC)cn2c1N(CC)CCN(C)C	-7.2	6.1	-6.2	x	20.2	4.1	x
O=C1N=c2ccccc2=C1c1sc(=S)n(NC(=O)c2cccc(O)c2)c1O	1.8	-7.1	29.0*	-0.2	25.5	-0.8	32.6*
O=C(Cc1c[nH]c2ccccc12)Nc1ccc(Nc2cccnc2)c(-c2ccc(-c3ccccc3)cc2F)c1	0.0	-7.6	22.0*	x	19.1	-15.3	-2.1
Cc1ccc(/C=N\Nc2nc3ccc(Cl)cc3[nH]2)o1	2.7	-9.1	1.8	6.6	25.6	-12.8	x
CCCSc1nnc(-c2cccc(S(=O)(=O)N(C)C)c2)n1-c1cc(OC)ccc1OC	-9.3	-0.3	1.9	-8.4	2.8	0.9	x
CCC(C)N1C(=O)CN(C2CCCCCC2)C(=O)C1c1ccccc1F (stereo not drawn)	4.7	0.0	19.3*	4.5	1.1	3.3	-1.3
CC(Sc1nc(N2CCOCC2)c2c(c1C#N)CC(C)(C)OC2)C(=O)O (stereo not drawn)	-1.3	3.2	7.2	6.6	0.7	1.7	x
COc1ccccc1CNC(=O)CN1C(=O)NC(Cc2ccccc2)(c2ccccc2)C1=O (stereo not drawn)	4.2	-0.3	3.7	-4.0	-7.0	0.1	x
CCOc1cc(N(CC)CC)ccc1/C=C(/C#N)c1nc2ccccc2[nH]1	-7.0	0.9	26.6*	9.6	15.4	1.5	5.8
COc1ccc(C2C(C(=O)c3cccs3)=C(O)C(=O)N2c2nnc(C)s2)cc1OC (stereo not drawn)	x	x	x	-7.6	x	x	x
Cc1ccc(S(=O)(=O)NCCCN(C)C)cc1	3.2	-3.7	19.1*	1.4	-1.6	-4.7	0.1
Cc1cc(C)c(OCC(=O)OCC(=O)N2CCN(C(=O)c3ccco3)CC2)c(C)c1	-2.1	-7.1	18.4*	-2.6	6.1	-3.0	-4.1
